# Like-named read-outs stand apart in the source and are kept apart here.
# Tests used:
# α1β3γ2 GABAA receptors = α1β3γ2 GABAA receptors (Rattus norvegicus, UniProt P18508+P62813); experiment: Two electrode voltage clamp, modulation of EC3 GABA current in Xenopus oocytes; format: cell-based
# α2β3γ2 GABAA receptors = α2β3γ2 GABAA receptors (Rattus norvegicus, UniProt P18508+P23576); experiment: as above; format: cell-based
# α3β3γ2 GABAA receptors = α3β3γ2 GABAA receptors (Rattus norvegicus, UniProt P18508+P20236); experiment: as above; format: cell-based
# α3β3γ2 GABAA receptors, sequence (P20236 29-493): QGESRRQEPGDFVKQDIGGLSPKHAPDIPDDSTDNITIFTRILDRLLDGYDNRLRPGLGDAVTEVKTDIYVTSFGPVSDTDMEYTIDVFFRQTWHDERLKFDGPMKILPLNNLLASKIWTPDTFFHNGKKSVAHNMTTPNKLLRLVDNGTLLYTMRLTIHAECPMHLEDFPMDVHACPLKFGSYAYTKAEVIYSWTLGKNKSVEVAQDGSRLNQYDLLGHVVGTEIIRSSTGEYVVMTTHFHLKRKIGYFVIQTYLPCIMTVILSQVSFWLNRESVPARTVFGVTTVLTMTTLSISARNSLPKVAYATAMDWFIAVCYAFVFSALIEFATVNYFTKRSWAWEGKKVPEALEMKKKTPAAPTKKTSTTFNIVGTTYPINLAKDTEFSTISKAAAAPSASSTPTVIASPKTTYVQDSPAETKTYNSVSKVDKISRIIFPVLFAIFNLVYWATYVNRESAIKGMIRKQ
# α3β3γ2 GABAA receptors, sequence (P63079 26-473 partner): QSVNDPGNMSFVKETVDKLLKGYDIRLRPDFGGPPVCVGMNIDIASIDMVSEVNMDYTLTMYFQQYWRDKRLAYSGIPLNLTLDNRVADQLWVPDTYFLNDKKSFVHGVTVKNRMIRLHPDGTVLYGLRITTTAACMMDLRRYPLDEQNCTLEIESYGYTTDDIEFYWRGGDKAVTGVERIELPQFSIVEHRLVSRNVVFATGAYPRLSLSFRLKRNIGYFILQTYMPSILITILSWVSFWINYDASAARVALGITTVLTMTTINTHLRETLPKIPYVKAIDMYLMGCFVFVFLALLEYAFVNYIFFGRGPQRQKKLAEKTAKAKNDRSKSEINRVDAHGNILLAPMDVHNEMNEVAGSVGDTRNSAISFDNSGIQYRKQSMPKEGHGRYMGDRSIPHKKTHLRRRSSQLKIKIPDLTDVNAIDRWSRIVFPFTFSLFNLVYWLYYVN
# α3β3γ2 GABAA receptors, sequence (P18508 39-466): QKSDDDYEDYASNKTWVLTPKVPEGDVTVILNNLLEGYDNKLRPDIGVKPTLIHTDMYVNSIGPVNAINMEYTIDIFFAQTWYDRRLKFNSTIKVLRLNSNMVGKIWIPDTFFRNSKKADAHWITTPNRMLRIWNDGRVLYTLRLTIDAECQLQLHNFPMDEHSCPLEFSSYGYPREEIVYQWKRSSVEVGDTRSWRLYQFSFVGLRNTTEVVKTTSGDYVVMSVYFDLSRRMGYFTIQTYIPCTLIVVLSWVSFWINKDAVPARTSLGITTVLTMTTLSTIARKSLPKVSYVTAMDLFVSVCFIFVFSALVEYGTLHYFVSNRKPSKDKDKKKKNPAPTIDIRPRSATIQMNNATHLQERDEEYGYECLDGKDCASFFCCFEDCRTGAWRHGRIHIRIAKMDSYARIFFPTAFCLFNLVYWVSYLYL
# α5β3γ2 GABAA receptors = α5β3γ2 GABAA receptors (Rattus norvegicus, UniProt P18508+P19969); experiment: as above; format: cell-based; conditions: for % of control current: EC3 GABA, α5β3γ2
# α5β3γ2 GABAA receptors, sequence (P19969 32-464 limits assumed): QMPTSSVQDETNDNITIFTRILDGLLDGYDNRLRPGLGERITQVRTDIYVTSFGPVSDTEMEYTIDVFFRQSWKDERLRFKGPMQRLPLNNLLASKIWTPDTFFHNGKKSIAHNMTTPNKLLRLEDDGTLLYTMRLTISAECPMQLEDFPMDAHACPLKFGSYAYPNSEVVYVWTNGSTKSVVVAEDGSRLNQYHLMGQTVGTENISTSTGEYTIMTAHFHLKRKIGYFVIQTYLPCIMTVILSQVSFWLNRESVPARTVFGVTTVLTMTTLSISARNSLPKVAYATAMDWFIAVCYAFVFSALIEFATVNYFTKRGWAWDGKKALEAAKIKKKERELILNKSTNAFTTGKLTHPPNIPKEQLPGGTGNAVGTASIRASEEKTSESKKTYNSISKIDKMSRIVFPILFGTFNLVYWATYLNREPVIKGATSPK
# α5β3γ2 GABAA receptors, sequence (P63079 26-473 partner): as the sequence (P63079 26-473 partner) above
# α5β3γ2 GABAA receptors, sequence (P18508 39-466): as the sequence (P18508 39-466) above
# [1] = tested on: spatial learning and memory; experiment: Morris water maze; format: in vivo, male Wistar rats; conditions: for effect on Morris water-maze performance on its own: WYS8 0.2, 1 and 10 mg/kg i.p., β-CCt 5 mg/kg i.p.
# In short: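 Male Wistar rats, 220–250 g, n=8/group, dosed i.p. in 85% water/14% propylene glycol/1% Tween 80 (sonicated) 20 min before each daily block for 5 acquisition days. Pool 200 cm wide with 23°C water; 15×10 cm platform 2 cm below the surface. Each block had 4 trials (max 120 s, 60 s interval, pseudorandom starts). Per-rat daily means were recorded. The probe trial measured target-region time and peripheral-ring distance.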
# [2] = Quantification in rat brain tissue; format: in vivo, Wistar rats; conditions: Wistar, intraperitoneal, 10 mg/kg, total brain concentration, highest behaviorally tested dose
# α1β3γ2 GABAA/BZ site = conditions: recombinant human receptors; ref Yin et al., 2010; cited from earlier work
# α2β3γ2 GABAA/BZ site = conditions: α2 GABAA receptors; ref Yin et al., 2010; cited from earlier work
# α3β3γ2 GABAA/BZ site = conditions: α3 GABAA receptors; ref Yin et al., 2010; cited from earlier work
# α5β3γ2 GABAA/BZ site = conditions: α5 GABAA receptors; ref Yin et al., 2010; cited from earlier work
# α1 GABAA receptors = conditions: after 7 days of treatment, ref Wu et al., 1995, cited from earlier work
# [3] = tested on: spatial learning and memory; conditions: ref Savić et al, 2009, cited from earlier work
# [4] = WYS8 0.2 and 10 mg/kg + DZP 2 mg/kg i.p.
# α1β3γ2 GABAA receptors, sequence (P62813 28-455): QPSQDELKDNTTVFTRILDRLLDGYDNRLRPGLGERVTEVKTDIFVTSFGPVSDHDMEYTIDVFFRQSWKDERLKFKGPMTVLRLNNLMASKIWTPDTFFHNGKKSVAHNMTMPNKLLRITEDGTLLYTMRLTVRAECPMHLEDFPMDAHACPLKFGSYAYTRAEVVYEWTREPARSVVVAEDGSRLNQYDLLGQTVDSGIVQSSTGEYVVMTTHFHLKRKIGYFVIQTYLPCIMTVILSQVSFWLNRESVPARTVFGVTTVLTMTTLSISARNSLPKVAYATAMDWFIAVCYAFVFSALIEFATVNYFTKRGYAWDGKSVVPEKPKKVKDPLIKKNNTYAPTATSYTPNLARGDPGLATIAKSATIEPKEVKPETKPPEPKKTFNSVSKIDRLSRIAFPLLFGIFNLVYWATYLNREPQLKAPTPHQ
# α1β3γ2 GABAA receptors, sequence (P63079 26-473 partner): as the sequence (P63079 26-473 partner) above
# α1β3γ2 GABAA receptors, sequence (P18508 39-466): as the sequence (P18508 39-466) above
# α2β3γ2 GABAA receptors, sequence (P23576 29-451): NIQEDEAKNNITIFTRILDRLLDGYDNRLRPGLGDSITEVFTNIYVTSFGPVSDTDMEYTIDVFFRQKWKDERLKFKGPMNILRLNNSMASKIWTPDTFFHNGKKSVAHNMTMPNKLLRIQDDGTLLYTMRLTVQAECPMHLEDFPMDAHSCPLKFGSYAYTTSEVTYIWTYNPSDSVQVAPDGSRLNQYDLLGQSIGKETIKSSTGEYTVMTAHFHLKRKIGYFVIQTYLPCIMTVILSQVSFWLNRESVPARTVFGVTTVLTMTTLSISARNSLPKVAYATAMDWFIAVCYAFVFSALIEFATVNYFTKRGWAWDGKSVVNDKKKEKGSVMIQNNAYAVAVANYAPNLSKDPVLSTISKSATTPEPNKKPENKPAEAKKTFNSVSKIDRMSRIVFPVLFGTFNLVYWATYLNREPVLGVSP
# α2β3γ2 GABAA receptors, sequence (P63079 26-473 partner): as the sequence (P63079 26-473 partner) above
# α2β3γ2 GABAA receptors, sequence (P18508 39-466): as the sequence (P18508 39-466) above
compound,measurement,setting,value
"CN1C(=O)CN=C(c2ccccc2)c2cc(Cl)ccc21 [DZP, diazepam, reference compound]",remaining activity at 0.01 µM,α1β3γ2 GABAA receptors; read-out: % of control current,136 ± 3%
same,remaining activity at 0.01 µM,α2β3γ2 GABAA receptors; read-out: % of control current,193 ± 5%
same,remaining activity at 0.01 µM,α3β3γ2 GABAA receptors; read-out: % of control current,167 ± 8%
same,remaining activity at 0.01 µM,α5β3γ2 GABAA receptors; read-out: % of control current,160 ± 2%
same,total distance travelled during acquisition,"[1]; 2 mg/kg i.p., vs solvent-treated controls",significantly longer distances than solvent-treated controls during all five days
"C#Cc1cccc2c1[nH]c1cnc(C(=O)OC(C)(C)C)cc12 [WYS8, 8-ethynyl-β-carboline-3-carboxylate-t-butyl ester]",potentiation,"α1β3γ2 GABAA receptors; at 100 nM, α1-subtype",40%
same,remaining activity at 0.01 µM,α1β3γ2 GABAA receptors; read-out: % of control current,124 ± 3%
same,remaining activity at 0.1 µM,α1β3γ2 GABAA receptors; read-out: % of control current,141 ± 5%
same,% of control current,"α2β3γ2 GABAA receptors; 10 nM compound, EC3 GABA, α2β3γ2",no significant stimulation
same,remaining activity at 0.1 µM,α2β3γ2 GABAA receptors; read-out: % of control current,109 ± 2%
same,% of control current,"α3β3γ2 GABAA receptors; 10 nM compound, EC3 GABA, α3β3γ2",no significant stimulation
same,remaining activity at 0.1 µM,α3β3γ2 GABAA receptors; read-out: % of control current,126 ± 7%
same,% of control current,α5β3γ2 GABAA receptors; 10 nM compound,no significant stimulation
same,% of control current,α5β3γ2 GABAA receptors; 100 nM compound,non-significant changes
same,modulation of EC3 GABA response,"α5β3γ2 GABAA receptors; 1 μM compound, α5 GABAA receptors","significant, though relatively small negative modulation"
same,concentration at 20 min,[2],< 100 nM
same,effect of addition to DZP on DZP's actions in the water maze,"[1]; WYS8 0.2, 1 and 10 mg/kg + DZP 2 mg/kg i.p.",did not generally affect the BZ’s actions
same,activity in the water maze when combined with β-CCt,"[1]; WYS8 0.2, 1 and 10 mg/kg + β-CCt 5 mg/kg i.p.",devoid of any activity
same,effect on Morris water-maze performance on its own,[1],no substantial effect
same,"latency on the fourth day, combination with DZP vs DZP alone",[1]; [4],significantly longer latencies than those treated with DZP alone
same,"total distance on the fourth day, combination with DZP vs DZP alone",[1]; [4],significantly longer distances than those treated with DZP alone
same,binding affinity at α1 GABAA receptors,α1β3γ2 GABAA/BZ site,sub-nanomolar
same,Ki,α2β3γ2 GABAA/BZ site,111 nM
same,Ki,α3β3γ2 GABAA/BZ site,102 nM
same,Ki,α5β3γ2 GABAA/BZ site,208 nM
CCN(CC)CCN1C(=O)CN=C(c2ccccc2F)c2cc(Cl)ccc21 [flurazepam],decrease of binding of radiolabelled zolpidem,α1 GABAA receptors; cerebellum,23%
same,decrease of binding of radiolabelled zolpidem,α1 GABAA receptors; hippocampus,14%
"CC(C)(C)OC(=O)c1cc2c(cn1)[nH]c1ccccc12 [β-CCt, t-butyl-β-carboline-3-carboxylate, reference compound]",effect on Morris water-maze performance on its own,[1],no substantial effect
same,binding affinity at α1 GABAA receptors,α1β3γ2 GABAA/BZ site,sub-nanomolar
same,effect on spatial learning deficits induced by DZP in the water maze,[3]; acquisition,almost completely abolished
same,"effect on spatial memory deficits induced by DZP, probe trial",[3],at least partially prevented

# Source: publication PMC3448846 (European neuropsychopharmacology : the journal of the …, 2012)
